PG9 Ab binder = small molecules binding HIV-1 gp120 antibody PG9. inhibition, % at 6.7 µM. AID 624416. actives 0.43% (n = 360,000). TR-FRET gp120-PG9 antibody binding; in the data active means inhibition above about 8.5%
rCAG binder = molecules binding r(CAG) RNA repeats; r(CAG) RNA repeat, TO-PRO-1 dye displacement fluorescence; actives 1.3% (n = 370,000); AID 651821; inhibition, % at 3 µM;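 active means inhibition above the plate cutoff, the mean of all test compounds on that plate plus 3 SD, cut at about 35% in these data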;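 further: higher means more dye released from RNA so lower well fluorescence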
NR2E3 ag-1 = agonists of human nuclear receptor NR2E3; GST-NR2E3/biotin-RetCOR TR-FRET, 1536-well; inhibition of corepressor binding, % at 4.78 µM; actives 0.12% (n = 320,000);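 active means percent inhibition above the cutoff of mean plus 3 SD of all tested compounds, set per screening campaign, cut at about 20% in these data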
Target sequence (Q9Y5X4 whole entry, looked up): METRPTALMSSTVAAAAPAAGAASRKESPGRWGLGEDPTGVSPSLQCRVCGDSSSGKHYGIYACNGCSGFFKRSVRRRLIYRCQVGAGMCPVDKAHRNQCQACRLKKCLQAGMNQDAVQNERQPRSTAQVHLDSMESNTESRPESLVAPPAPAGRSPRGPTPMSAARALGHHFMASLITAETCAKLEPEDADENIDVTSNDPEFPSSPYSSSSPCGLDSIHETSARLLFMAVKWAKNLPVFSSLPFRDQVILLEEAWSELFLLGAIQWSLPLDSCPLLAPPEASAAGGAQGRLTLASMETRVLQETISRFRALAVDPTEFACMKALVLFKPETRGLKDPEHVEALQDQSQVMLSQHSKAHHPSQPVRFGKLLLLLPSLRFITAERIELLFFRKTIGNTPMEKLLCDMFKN
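Material: NR2E3–RetCOR corepressor complex / Amount: 1.35 nM GST-NR2E3 / Medium: Tris pH 7.5 / Compound: single nominal compound dose of 4.8 µM / Incubation: 5 h at 4 °C / Technique: TR-FRET, Eu(K)-anti-GST donor, streptavidin-D2 acceptor, ex 340, em 617/671 nm / Read-out basis: percent loss of FRET ratio relative to control wells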
Rev-erbA mod = modulators of human Rev-erb alpha DNA binding. Rev-erbα–FITC-DNA binding, fluorescence polarization, 90 min. activity, % at 10 µM. actives 0.79% (n = 370,000). P20393;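 active means activity above about 14%, limit read from the data; passing the limit was not always enough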
NR2E3 ag-2 = activates human NR2E3 receptor | Q9Y5X4 | CHO-S Gal4-NCOR/VP16-NR2E3 two-hybrid, luciferase | inhibition of corepressor binding, % at 3.98 µM | actives 0.35% (n = 360,000) | AID 602229;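 active means inhibition above the mean of all tested compounds plus 3 SD, cut at about 70% in these data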;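 further: higher means lower luciferase signal from less NR2E3 corepressor binding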
PG9 bind confirm = PG9 antibody binding, confirmed; shares compounds with PG9 Ab binder; TR-FRET PG9 antibody binding, biochemical; inhibition, % at 6.7 µM; actives 90% (n = 1,500); AID 651571; in the data active means inhibition above about 9%
PGV04 counter = PGV04 control antibody binding, counter-screen. shares compounds with PG9 Ab binder. TR-FRET PGV04 antibody-gp120 binding, biochemical. inhibition, % at 6.7 µM. actives 95% (n = 1,500). AID 651604; in the data active means inhibition above about 9.5%
PG9 binder DR = PG9 antibody binding, dose response | shares compounds with PG9 Ab binder | TR-FRET PG9 antibody-gp120 binding inhibition | IC50, µM | 95 tested, under 10 active | AID 651848; in the data active means IC50 below about 10 µM
PGV04 binding DR = PGV04 binding, dose response counter-screen | TR-FRET binding to control antibody PGV04 | shares compounds with PG9 Ab binder | AID 651937 | IC50, µM | actives 20% (n = 95)
PG126 DR counter = counter-screen for PG9 binders: binding to control antibody PG126; shares compounds with PG9 Ab binder; TR-FRET binding to antibody PG126, counterscreen; IC50, µM; actives 20% (n = 95)
Numbers stand for hits; - = inactive; . = no result shown. Sampled rows, rich in hits. Any-hit rate of the full collection: about 2.6%. Unless noted, no stated cut-off is given here; in the data, active means IC50 below about 9 µM; inactive means the rest.

SMILES | PG9 Ab binder | rCAG binder | NR2E3 ag-1 | Rev-erbA mod | NR2E3 ag-2 | PG9 bind confirm | PGV04 counter | others
COc1cc(C(=O)Nc2cccc(-c3nc4cc(C)ccc4o3)c2C)cc(OC)c1OC | 12.2 | - | - | - | - | 16.9 | 27.4
COc1ccc(S(=O)(=O)NNC(=O)c2csc(-n3nc(C)cc3C(F)(F)F)n2)cc1OC | 10 | - | - | - | - | - | 11
COc1ccc(Cl)cc1C(=O)NNC(=O)CNC(=O)c1ccc(C)s1 | - | - | . | - | - | . | .
CCOC(=O)C1Nc2ccccc2C2c3ccccc3CC12 (stereo not given) | - | - | - | - | - | . | .
CC[C@@H]([C@H](C)O)n1ncn(-c2ccc(N3CCN(c4ccc(OC[C@@H]5CO[C@@](Cn6cncn6)(c6ccc(F)cc6F)C5)cc4)CC3)cc2)c1=O | . | . | . | - | . | . | .
Nc1nnnn1/N=C/C=C/c1ccccc1 | - | - | - | - | - | . | .
COC(=O)C1=C(C)N(Cc2ccccc2C(F)(F)F)C(=NCc2ccc(OC)cc2)NC1c1ccc(Cl)cc1 (stereo not given) | - | - | . | - | . | . | .
COc1ccc2nc(SCC(=O)N3CCCCC3)c(C#N)cc2c1 | - | - | - | - | - | . | .
Cc1ccc(C(=O)CSc2nc(C)cc(SCc3nnc(-c4ccccc4)o3)n2)cc1 | 9.4 | - | - | - | - | 15 | 22
COc1ccc2c(c1)CCCC(Br)C2=O (stereo not given) | - | - | . | - | - | . | .
COC(=O)[C@]12C[C@H](CC(=O)NCC3CCCCC3)C(=O)N(CCC3=CCCCC3)C1=C[C@H](C(C)(C)C)O[C@@H]2C | - | - | . | - | . | . | .
C/C(=N\Nc1nc(-c2cc(C)ccc2C)cs1)c1cc2ccccc2oc1=O | - | - | - | - | - | . | .
O=C(OCc1cn(Cc2cccc(F)c2F)nn1)N1CCOCC1 | . | - | . | - | . | . | .
Cc1cc(C)c(OCC(=O)Nc2nnc(C3CC3)s2)c(C)c1 | - | - | . | - | - | . | .
COc1cccc(-n2nnnc2SCC(=O)Nc2ccc(C(C)=O)cc2)c1 | 16 | - | - | - | - | 24 | 39
O=C(NC(=S)Nc1cccc(NC(=S)NC(=O)c2ccccc2)c1)c1ccccc1 | 12 | - | . | - | - | - | 14
O=C(O)c1cc(=S)nc[nH]1 | - | - | . | - | - | . | .
CC1C(=O)N(Cc2cn(CCC3OCCO3)nn2)CCS(=O)(=O)N1Cc1ccc(-c2ccc(F)nc2)cc1 (stereo not given) | - | - | . | - | - | . | .
CCOc1cccc(-c2nn3c(-c4ccco4)nnc3s2)c1 | 12 | - | - | - | - | 39 | 29 | PG9 binder DR=-;PGV04 binding DR=-;PG126 DR counter=-
COCc1cc(C)n(CC(=O)Nc2ccc(Cl)cc2Cl)c(=O)c1C#N | 8.8 | - | - | - | - | - | - | PG9 binder DR=-;PGV04 binding DR=-;PG126 DR counter=-
O=C(O)c1cnn(-c2nc(-c3ccc(Br)cc3)cs2)c1C(F)(F)F | 9.6 | - | - | - | - | 13 | 23
CC(=O)c1ccc(NC(=O)CSc2nc(N)c3cc4c(nc3n2)CCCC4)cc1 | 22 | - | - | - | - | 14 | 26
CCCCCCCCN1C(=O)[C@@H](CC(=O)NCCCCc2ccccc2)C[C@@]2(C(=O)OC)C1=C[C@H](C(C)(C)C)O[C@@H]2C | - | - | . | - | . | . | .
Cc1cccc(-n2c(SCC(N)=O)nc3c(c2=O)C2(CCCC2)Cc2ccccc2-3)c1 | 19 | - | - | - | - | 20 | 25
Cc1cc(C2=CC(=O)C[C@H](c3ccc4c(c3)OCO4)C2)ccc1F | - | - | - | - | - | . | .
SMILES | PG9 Ab binder | rCAG binder | NR2E3 ag-1 | Rev-erbA mod | NR2E3 ag-2 | PG9 bind confirm | PGV04 counter | others
CCOc1ccc(NC(=O)CCC(=O)c2ccc(Br)cc2)cc1 | 16 | - | - | - | - | 18 | 22
Cc1csc2c(=O)sc(NC(=O)c3cccs3)nc12 | 64 | - | - | - | - | 66 | 88
C[C@H]1CN([C@@H](C)CO)S(=O)(=O)c2ccc(Br)cc2O[C@H]1CN(C)C(=O)c1cccc(F)c1 | - | - | . | - | - | . | .
CC(=O)c1nn(-c2cccc(Br)c2)cc1C(=O)c1ccccc1 | 13.3 | - | - | - | - | 20.2 | 24.5
Cc1ccc(O)c(Nc2nc(-c3ccccc3)nc3ccccc23)c1 | - | - | - | - | - | . | .
COC(=O)C(C(=O)OC)c1ncccc1NS(=O)(=O)c1ccc(C)cc1 | - | - | . | - | . | . | .
COC(=O)c1sc(NC(=O)COc2ccccc2C)nc1C | 11 | - | - | - | - | 20 | 28
COc1cc(/C=C/C(=O)Nc2ccccc2C(F)(F)F)cc(OC)c1OC | - | - | - | - | . | . | .
CCOC(=O)c1[nH]c2ccc(OC)cc2c1NC(=S)N1CCN(c2ccccc2)CC1 | 11 | - | - | - | - | - | 9.5
COc1cccc(NC(=O)CSc2ccc3nnc(CCNC(=O)c4ccccc4)n3n2)c1 | - | - | - | - | - | . | .
CC(C)C[C@H]1CN(CCCC[C@H]2CNC(=O)C(=O)N2CCc2ccccc2)C(=O)C(=O)N1CCc1ccccc1 | - | - | . | - | - | . | .
COC(=O)c1ccc(OCC(=O)Nc2nn(-c3ccccc3)nc2C(N)=O)cc1 | 12 | - | - | - | - | 30 | 34
Cn1c(C(=O)N2CCN(c3nc4ccccc4s3)CC2)cc2sccc21 | 13.8 | - | - | - | - | 20.2 | 30.6
C[C@H](CO)N1C[C@H](C)[C@H](CN(C)C(=O)c2ccccc2)OCc2cnnn2CCCC1=O | - | - | . | - | - | . | .
NC(=S)NN=Cc1ccc(-c2ccc(S(=O)(=O)Nc3ncccn3)cc2)o1 | - | - | . | - | - | . | .
COCCCn1c(SC(C)C(=O)Nc2c(C)n(C)n(-c3ccccc3)c2=O)n[nH]c1=O (stereo not given) | - | - | . | - | - | . | .
Cc1csc2c(=O)sc(NC(=O)c3ccco3)nc12 | 37 | - | - | - | - | 49 | 78
CCCCNc1ccc2c(c1)OC[C@H](C)NS2(=O)=O | - | - | . | - | . | . | .
CON(C)S(=O)(=O)c1ccc2c(c1)N(Cc1ccc(C)cc1)C(=O)C1CCCN21 (stereo not given) | 10 | - | - | - | - | 19 | 27
Cc1cccc(C(=O)NCC(=O)OCC(=O)c2ccc(Br)s2)c1 | 8.8 | - | . | - | - | 14 | 21
CCN(c1ccc(F)cc1)S(=O)(=O)c1ccc2[nH]cc(C(=O)NCCCN3CCOCC3)c(=O)c2c1 | - | - | - | - | - | . | .
COc1cccc(OC)c1C(=O)Nc1ccc(C(=O)NCc2ccccc2)cc1 | 9.6 | - | - | - | - | 12 | 17
CCOC(=O)C1CCCN(C(=O)c2ccc(C(F)(F)F)nc2C)CC1 (stereo not given) | - | - | . | - | - | . | .
C=CCN1C(=O)[C@@H](CC(=O)NCCCC)[C@]2(C(=O)OC)CCCCC=C12 | . | - | . | - | . | . | .
Cc1ccc(S(=O)(=O)c2c(N)n(CCN3CCOCC3)c3nc4ccccc4nc23)cc1C | 26 | - | - | - | - | 17 | 29
